{"data": "Measurements of several laboratories", "note": "Lines come from different studies, so protocols differ. pEC50, pIC50: −log10 of the molar value."}
{"Compound": "COc1cccnc1-c1nc2ccccn2c1Nc1ccc(F)cc1", "tested on": "Leishmania infantum", "test": "parasite growth", "conditions": "5 days, intracellular, amastigote", "measurement": "pEC50", "result": 4.50}
{"Compound": "COc1ccc(NC(=O)c2c(Nc3ccccc3)sc(C(=O)NN=Cc3ccc(C)cc3)c2NC(C)=O)cc1", "tested on": "HCT-116", "test": "cell growth or viability, SRB", "conditions": "1 µM, 48 h", "measurement": "viability", "result": "76.4%"}
{"Compound": "CCCN(c1ccc(F)cc1)c1c(-c2ccccn2)nc2ccccn12", "tested on": "Leishmania infantum", "test": "parasite growth", "conditions": "5 days, intracellular, amastigote", "measurement": "pEC50", "result": 5.80}
{"Compound": "O=C(O)CN1C(=O)/C(=C/c2ccc(-c3ccc(N(c4ccccc4)c4ccccc4)cc3)c3ccccc23)SC1=S", "tested on": "Streptococcus mutans", "test": "microbial growth, broth dilution", "test system": "ATCC25175", "measurement": "MIC", "result": "1000 µg/mL"}
{"Compound": "COc1ccc(NC(=O)c2c(Nc3ccccc3)sc(C#N)c2NC(=O)CNc2ccc([N+](=O)[O-])cc2)cc1", "tested on": "HCT-116", "test": "cell growth or viability, SRB", "conditions": "1 nM, 48 h", "measurement": "viability", "result": "103%"}
{"Compound": "NC(=O)N1c2ccccc2C=Cc2ccccc21", "test": "MES seizures", "test system": "rat", "conditions": "oral", "measurement": "ED50", "result": "10.9 mg/kg"}
{"Compound": "COc1ccc(NC(=O)c2c(Nc3ccccc3)sc(C#N)c2NC(=O)CNc2ccc(Cl)cc2)cc1", "tested on": "HCT-116", "test": "cell growth or viability, SRB", "conditions": "100 µM, 48 h", "measurement": "viability", "result": "33.5%"}
{"Compound": "O=C1NC(=S)N/C1=C\\c1ccc(-c2ccc(N(c3ccccc3)c3ccccc3)cc2)cc1", "tested on": "Streptococcus pyogenes", "test": "microbial killing, broth dilution", "test system": "ATCC19615", "measurement": "MBC", "result": "> 1000 µg/mL"}
{"Compound": "COc1ccc(NC(=O)c2c(Nc3ccccc3)sc(C#N)c2NC(=O)CNc2ccc(OC)c(OC)c2)cc1", "tested on": "HCT-116", "test": "cell growth or viability, SRB", "conditions": "1 µM, 48 h", "measurement": "viability", "result": "65.2%"}
{"Compound": "Cc1ccc2nc(-c3ccccn3)c(CN(CC(C)C)c3cccc(C(F)(F)F)c3)n2c1", "tested on": "Leishmania infantum", "test": "parasite growth", "conditions": "intracellular, amastigote", "measurement": "pEC50", "result": 5.50}
{"Compound": "COc1ccc2occ(/C=C/c3cc(OC)c(OC)c(OC)c3)c(=O)c2c1", "tested on": "HSC-2", "test": "cell growth or viability, MTT", "conditions": "6.7 h", "measurement": "CC50", "result": "50000 nM"}
{"Compound": "COc1ccc(NC(=O)c2c(Nc3ccccc3)sc(C(=O)NN=Cc3ccc(Br)cc3)c2NC(C)=O)cc1", "tested on": "HCT-116", "test": "cell growth or viability, SRB", "conditions": "1 µM, 48 h", "measurement": "viability", "result": "72.8%"}
{"Compound": "O=C(O)CN1C(=O)/C(=C/c2ccc(-c3ccc(N(c4ccccc4)c4ccccc4)cc3)c3ccccc23)NC1=S", "tested on": "Streptococcus mutans", "test": "microbial killing, broth dilution", "test system": "ATCC25175", "measurement": "MBC", "result": "> 1000 µg/mL"}
{"Compound": "COc1ccc(C=NNC(=O)c2sc(Nc3ccccc3)c(C(=O)Nc3ccc(OC)cc3)c2NC(C)=O)cc1", "tested on": "HCT-116", "test": "cell growth or viability, SRB", "conditions": "10 nM, 48 h", "measurement": "viability", "result": "86.1%"}
{"Compound": "Cc1ccc2nc(-c3ccccc3)c(CNc3ccc(F)cc3)n2c1", "tested on": "Leishmania infantum", "test": "parasite growth", "conditions": "intracellular, amastigote", "measurement": "pIC50", "result": "< 4.19"}
{"Compound": "COc1ccc2occ(/C=C/c3ccc(O)cc3)c(=O)c2c1", "tested on": "HSC-2", "test": "cell growth or viability, MTT", "conditions": "7 h", "measurement": "CC50", "result": "5500 nM"}
{"Compound": "COc1ccc(NC(=O)c2c(Nc3ccccc3)sc(C#N)c2NC(=O)CNc2ccc(Br)cc2)cc1", "tested on": "HCT-116", "test": "cell growth or viability, SRB", "conditions": "1 nM, 48 h", "measurement": "viability", "result": "101%"}
{"Compound": "Cc1cccc(-c2c(-c3ccccn3)nc3n2CCC3)c1", "tested on": "Leishmania infantum", "test": "parasite growth", "conditions": "5 days, intracellular, amastigote", "measurement": "pEC50", "result": 6.20}
{"Compound": "O=C(O)CN1C(=O)/C(=C/c2c3ccccc3c(-c3ccc(N(c4ccccc4)c4ccccc4)cc3)c3ccccc23)NC1=S", "tested on": "Streptococcus mutans", "test": "microbial killing, broth dilution", "test system": "ATCC25175", "measurement": "MBC", "result": "> 1000 µg/mL"}
{"Compound": "COc1ccc2nc(-c3cc(N(C)C)ccn3)c(N(C)c3ccc(F)cc3)n2c1", "tested on": "Leishmania infantum", "test": "parasite growth", "conditions": "intracellular, amastigote", "measurement": "pEC50", "result": 5.80}
{"Compound": "O=C1NC(=S)S/C1=C\\c1ccc(-c2ccc(N(c3ccccc3)c3ccccc3)cc2)cc1", "tested on": "Streptococcus pyogenes", "test": "microbial killing, broth dilution", "test system": "ATCC19615", "measurement": "MBC", "result": "> 1000 µg/mL"}
{"Compound": "COc1cc(OC)cc(-c2c(-c3ccccn3)nc3n2CCC3)c1", "tested on": "Leishmania infantum", "test": "parasite growth", "conditions": "5 days, intracellular, amastigote", "measurement": "pEC50", "result": 5.90}
{"Compound": "O=C1NC(=S)S/C1=C\\c1ccc(-c2ccc(N(c3ccccc3)c3ccccc3)cc2)c2ccccc12", "tested on": "Streptococcus mutans", "test": "microbial killing, broth dilution", "test system": "ATCC25175", "measurement": "MBC", "result": "> 1000 µg/mL"}
{"Compound": "COc1ccc(NC(=O)c2c(Nc3ccccc3)sc(C(=O)NN=Cc3ccc(Cl)cc3)c2NC(C)=O)cc1", "tested on": "HCT-116", "test": "cell growth or viability, SRB", "conditions": "1 nM, 48 h", "measurement": "viability", "result": "101%"}
{"Compound": "O=C(O)CN1C(=O)/C(=C/c2ccc(-c3ccc(N(c4ccccc4)c4ccccc4)cc3)cc2)SC1=S", "tested on": "Streptococcus pyogenes", "test": "microbial growth, broth dilution", "test system": "ATCC19615", "measurement": "MIC", "result": "15.6 µg/mL"}
{"Compound": "COc1ccc(/C=C/c2coc3ccc(OC)cc3c2=O)cc1", "tested on": "HSC-2", "test": "cell growth or viability, MTT", "conditions": "21 h", "measurement": "CC50", "result": "2500 nM"}
{"Compound": "COc1cccc(-c2nc3ccccn3c2Nc2ccc(F)cc2)n1", "tested on": "Leishmania infantum", "test": "parasite growth", "conditions": "5 days, intracellular, amastigote", "measurement": "pEC50", "result": "< 4.20"}
{"Compound": "O=C(O)CN1C(=O)/C(=C/c2c3ccccc3c(-c3ccc(N(c4ccccc4)c4ccccc4)cc3)c3ccccc23)SC1=S", "tested on": "Streptococcus mutans", "test": "microbial growth, broth dilution", "test system": "ATCC25175", "measurement": "MIC", "result": "> 1000 µg/mL"}
